Source: PubChem (several laboratories)
BB579 growth dn – growth inhibitors of yeast BB579 in restrictive medium, primary screen, yeast lifespan-shortening project, S. cerevisiae | 140,000 compounds, 0.51% hits | AID 804, 2007 | inhibition, % at 10 µM | OD615, 48 h;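 active = inhibition above a set limit, 3 SD over the mean compound inhibition, cut at about 44% in these data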
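Material: Saccharomyces cerevisiae DeaD strain BB579, replicative lifespan model yeast; buffer or medium: CSMM-D restrictive synthetic medium containing dextrose (glucose); compound: 10 µM single dose, DMSO 0.25%; timing: 48 h compound exposure at 30 °C after 4 h preincubation; signal: turbidity as optical density at 615 nm; benchmarks: positive control amphotericin B 10 µg/mL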
RAM network inh – inhibitors of the yeast RAM network, primary screen, dse1pr::URA3 reporter, 5-FOA selection; S. cerevisiae dse1pr::URA3 reporter, 5-FOA growth OD615, 2 d; analog-sensitive cbk1-as2 kinase mutant strain; AID 868, 2007; inhibition, % at 50 µM; 190,000 compounds, 1.8% hits;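 active = inhibition above a set limit, 3 SD over mean compound inhibition, cut at about 8.4% in these data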;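 also: 0% = DMSO-only wells with no growth and 100% = 10 µM 1-NA-PP1 full growth; inhibition rescues growth on 5-FOA so higher OD means more RAM inhibition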
Yeast life ext – compounds extending yeast replicative lifespan, primary screen, S. cerevisiae, OD615; 130,000 compounds, 0.68% hits; S. cerevisiae growth with nicotinamide; deaD strain in restrictive glucose medium; AID 775, 2007; inhibition of the nicotinamide effect, % at 10 µM;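 active = inhibition above a set limit, placed 3 SD over the median of all compounds, cut at about 26% in these data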;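 also: 0% = nicotinamide-treated wells and 100% = cells grown without nicotinamide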
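System: Modified budding yeast, DeaD strain | Buffer or medium: Restrictive glucose medium | Also added: 1.5 mM nicotinamide | Doses: 10 µM single point, 0.25% DMSO | Schedule: 48 h compound exposure at 30 °C, humidified | Detection: Absorbance at 615 nm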
SDO1 yeast rescue – growth rescue of sdo1-depleted yeast, primary screen, S. cerevisiae, bone marrow failure model; S. cerevisiae sdo1-depleted JHY4D growth rescue, OD600 30 h; hits give high values; pdr5 snq2 efflux-pump mutant strain; z-score at 10 µM; 140,000 compounds, 0.21% hits; AID 817, 2007;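 active = z-score above 3 at both the 24 hr and the 30 hr optical density reads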;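 also: z-score against mean and SD of all compound wells on the same plate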
Active calls of the source: *; . = no result shown. In the library only some 2.7% were active in any assay of this set; here they are far more common.

SMILES	BB579 growth dn	RAM network inh	Yeast life ext	SDO1 yeast rescue
CC(=O)Nc1cccc(/C(C)=N/NC(=O)c2ccc(CN3CCOCC3)cc2)c1	.	0	.	.
Cc1cc2cc(CCNC(=O)C3c4ccccc4Oc4ccccc43)c(=O)[nH]c2cc1C	-11	3	2	-0.25
COC(=O)c1ccc(CSc2nc3ccccc3o2)cc1	-1	8.8*	-17	-0.16
COc1ccccc1NC(=O)c1cc(S(=O)(=O)N2CCC3(CC2)OCCO3)ccc1F	-22	9.6*	-1	-1.2
CCOC(=O)c1c(NC(=S)Nc2ccc(Cl)cc2)sc2c1CCN(C)C2	98*	2	-14	1.1
COc1ccc(-c2[nH]ncc2-c2ccc3c(c2)OCCO3)c(O)c1	-10	10*	-20	-1.9
COC(=O)CCCCC1SCC(NC(=O)c2ccccc2)C1OC(C)=O (stereo not drawn)	.	9.2*	.	.
COc1cc(-c2nnc(COc3ccc4cc(Br)ccc4c3)o2)cc(OC)c1OC	-58	3	-6	-1.7
CCN(c1ccccc1)S(=O)(=O)c1ccc(OCc2c(C)noc2C)cc1	-21	10*	-8	-0.53
CC(C)(C)c1ccc(C(=O)CC(=O)c2cc(Cl)ccc2O)cc1	-26	10*	-3	-3.5
CCOC(=O)c1oc2ccccc2c1CSc1nnnn1-c1ccc(OC)cc1	-65	7	2	-1
CCN1CCCc2cc(CN(CCN3CCOCC3)C(=S)Nc3cc(F)cc(F)c3)ccc21	.	1	.	.
Cc1ccc2c(c1)N(CC(=O)OC(CC(C)C)C(=O)NC1CCCC1)C(=O)CO2 (stereo not drawn)	-9	8.7*	-3	-0.77
Oc1ccc(Cl)cc1Cc1cc(Cl)ccc1O	84*	-1	-7	-1.9
COCCCNC(=O)CN(c1cc([N+](=O)[O-])ccc1OC)S(C)(=O)=O	.	2	.	.
N#Cc1cccc(N=Cc2c(O)ccc3ccccc23)c1	-9	-1	40*	0.35
CCC(=O)n1nc(NCc2ccccc2OC)nc1NCc1ccccc1OC	-78	9.2*	-4	-1.2
Cc1cccc(C)c1OCC(O)Cn1nnc2ccccc21 (stereo not drawn)	-40	1	-11	0.2
N/C(=N\NC(=O)c1sccc1OCc1ccc(Cl)cc1Cl)c1ccccn1	.	8.7*	.	.
CC(NC(=O)c1ccco1)C(=O)OCC(=O)c1ccc(Cl)s1 (stereo not drawn)	.	0	.	.
COc1ccccc1N/C=C/C(=C(C#N)C#N)N(C)C	.	1	.	.
CCOC(=O)C(C(=O)OCC)C(C)(C)/C(C)=N\Nc1ccc([N+](=O)[O-])cc1[N+](=O)[O-]	-18	9.0*	1	-0.85
CC1=CC2=NC(=O)/C(=C\c3cccn3CCOc3cccc(C)c3)C(=N)N2O1	-15	9.3*	16	-1
Cc1ccc(-c2nc3ccccc3nc2Cl)cc1	.	8.4*	.	.
CSCCC(NC(=O)c1ccc(Cl)cc1)C(=O)OCC(=O)Nc1cc(Cl)ccc1C#N (stereo not drawn)	2	8.7*	-4	-0.66
SMILES	BB579 growth dn	RAM network inh	Yeast life ext	SDO1 yeast rescue
O=C1NN(c2ccccc2)C(=O)/C1=C/c1coc2ccccc2c1=O	-14	-1	26*	0.13
CCN(CC)S(=O)(=O)c1cc(C(=O)NCCN2CCOCC2)ccc1Cl	.	0	.	.
COc1nc(-c2ccccc2)ccc1-c1noc(-c2ccco2)n1	-36	8	-23	0.64
O=C(NCc1ccc2c(c1)OCO2)c1ccc(CSCc2cccc(Cl)c2)o1	-37	8.8*	-3	-0.53
Cc1c(-c2cc(C(=O)O)on2)cnn1C	.	2	.	.
O=C(CCN1CCN(c2ccccc2)CC1)N/N=C/c1ccccc1OC(F)F	.	-1	.	.
COn1c(SCC(N)=O)nc2ccccc2c1=O	-35	1	-3	0.47
COc1cccc(C(=O)Nc2ccc(S(=O)(=O)NCc3ccco3)cc2)c1	-19	3	-3	0.14
C=CCn1cnc2c(c1=O)c1nc3ccccc3nc1n2/N=C/c1cc(OC)c(OC)c(OC)c1	58*	0	-24	-0.59
CCOc1ccc(-n2c(=O)[nH]cc(C(=O)Nc3ccc(OC)c(OC)c3)c2=O)cc1	.	1	.	.
O=C(CSc1nc2[nH]ncc2c(=O)[nH]1)N1CCCCC1	-47	0	1	1.8
COc1cc2nc(C3CCC3)n(NC(=O)C3CCC3)c(=O)c2cc1OC	-10	2	-8	1.1
